This is an account of results in ChEMBL document CHEMBL3603751, “A new small molecule inhibitor of soluble guanylate cyclase” (Bioorg Med Chem, 2015).

Molecules are shown by their SMILES. The source made the active and inactive calls. The rule behind the calls is not given here.

One test is filed under the species Rattus norvegicus. Briefly: Inhibition of sGC in rat cerebellar slices assessed as inhibition of NMDA-induced cGMP production at 100 uM preincubated for 10 mins followed by phosphodiesterase inhibitor IBMX addition by radioimmunoassay. Summed up:
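Sagittal cerebellar slices 0.4 mm thick were cut from 10-day-old rats. Antagonists were added 10 min before IBMX (1 mM, 10 min preincubation). Slices were inactivated in boiling Tris–HCl (50 mM, pH 7.5) with EDTA (4 mM) and sonicated. Protein was measured by bicinchoninic acid and cGMP by radioimmunoassay.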

Test [1] has as its target T1, Adenylate cyclase (Homo sapiens) (UniProt Q8NFM4+O60503+Q08828+P40145+O60266+O95622+O43306+Q08462+P51828). Kind of test: Inhibition of adenylyl cyclase (unknown origin). In kind it is protein assay.
The target of test [2] is T1, Adenylate cyclase (Homo sapiens). Kind of test: Inhibition of forskolin-stimulated adenylyl cyclase (unknown origin).
A further test is filed under the species Bos taurus. Kind of test: Inhibition of bovine lung sGC using GTP as substrate assessed as inhibition of NO-stimulated cGMP formation at 100 uM preincubated with protein followed by NO addition measured after 2 mins by radioimmunoassay relative to control. The method in brief:
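Purified bovine lung sGC (5 ng/ml) in 50 mM Tris, 0.3 mM MgCl, 100 μM EGTA, 0.045% BSA, 1000 units/mL SOD, pH 7.4, with 1 mM MgGTP at 37 °C. Compound (100 μM) added before DEA/NO (30 nM). Reaction ran 2 min, then aliquots were boiled in 50 mM Tris/4 mM EDTA. cGMP was quantified by [3H] radioimmunoassay.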

Test [3] concerns the target Soluble guanylate cyclase (Homo sapiens) (UniProt Q02153+O75343+P33402+Q02108). Kind of test: Binding affinity to human recombinant sGC catalytic subunit by surface plasmon resonance analysis. The format is protein-complex assay.

`O=[N+]([O-])c1ccc2nc(Nc3ccc(O)cc3)c(Nc3ccc(O)cc3)nc2c1`: in the test filed under Rattus norvegicus, the inhibition entry was “Active”. Further, the inhibition entry in test [1] and in test [2] was “inactive” each time.

On to `CC(=O)Nc1cccc(Nc2nc3ccc([N+](=O)[O-])cc3nc2Nc2cccc(NC(C)=O)c2)c1`, for which the inhibition result in the test filed under Bos taurus is “inactive”.

On to `N#Cc1ccc2nc(Nc3cccc(O)c3)c(Nc3cccc(O)c3)nc2c1`, for which, in the test filed under Bos taurus, the inhibition entry is “inactive”.

On to `COc1ccc(Nc2nc3ccc([N+](=O)[O-])cc3nc2Nc2ccc(OC)cc2)cc1`, for which, in the test listed under Bos taurus, the inhibition entry is “inactive”.

With `CNC(=O)c1ccc2nc(Nc3cccc(O)c3)c(Nc3cccc(O)c3)nc2c1`, the RU in test [3] is 9.6.

Regarding `N#Cc1ccc2nc(Nc3ccc(O)cc3)c(Nc3ccc(O)cc3)nc2c1`, the inhibition result in the test filed under Bos taurus is “inactive”.

In the case of `Oc1ccc(Nc2nc3ccc(Cl)cc3nc2Nc2ccc(O)cc2)cc1`, the inhibition result in the test listed under Bos taurus was “inactive”.

For `CC(=O)Nc1ccc(Nc2nc3ccc([N+](=O)[O-])cc3nc2Nc2ccc(NC(C)=O)cc2)cc1`, the inhibition entry in the test filed under Bos taurus is “inactive”.

In the case of `O=[N+]([O-])c1ccc2nc(Nc3ccc(F)cc3)c(Nc3ccc(F)cc3)nc2c1`, in the test listed under Bos taurus, the inhibition entry was “inactive”.

As to `Nc1ccc2nc(Nc3ccc(O)cc3)c(Nc3ccc(O)cc3)nc2c1`, in the test listed under Bos taurus, the inhibition result is “inactive”.

In the case of `Oc1cccc(Nc2nc3ccc(Cl)cc3nc2Nc2cccc(O)c2)c1`, the inhibition entry in the test filed under Bos taurus was “inactive”.
